Measured values from ChEMBL document CHEMBL3826936, “Alkyne-substituted diminazene as G-quadruplex binders with anticancer activities” (Eur J Med Chem, 2016).
Activity calls are given as the source filed them. No cut-off for these calls is given here.

Experiments:
[1] = Binding affinity to wild type c-MYC 24-mer G-quadruplex DNA (unknown origin) at 4:1 ligand:DNA molar ratio by isothermal titration calorimetry
[2] = Binding affinity to 5'-FAM/3'-TAMRA labeled F21T 21-mer G-quadruplex DNA (unknown origin) assessed as change in melting temperature at 4 uM after 12 hrs by TR-FRET assay
Summary of the method: (§1)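 Dual-labeled FAM/TAMRA oligos diluted to 800 nM in 60 mM potassium cacodylate (pH 7.2), annealed 10 min at 85 °C and cooled to room temperature. Mixed 1:1 with ligand at […] in the same buffer. Equilibrated at least 12 h at 4 °C. ΔT1/2 taken as melting temperature with minus without ligand, in triplicate, averaged.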

[3] = Binding affinity to 5'-FAM/3'-TAMRA labeled 26-mer duplex DNA (unknown origin) assessed as change in melting temperature at 4 uM after 12 hrs by TR-FRET assay
[4] = tested on: MDA-MB-231; test: Antiproliferative activity against human MDA-MB-231 cells after 72 hrs by WST-1 assay; assay type: functional; settings: MDA-MB-231, 72 h
Summary of the method: (§2)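 Cells seeded in 96-well plates the afternoon before treatment, at numbers keeping them in log-phase growth; about 18 h later, compounds semi-serially diluted in DMSO then growth medium and added. Incubation 72 h, then WST-1 added and plates read after 4 more hours at 37 °C. GI50 derived from curve fits; viability expressed relative to DMSO control.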

[5] = Antiproliferative activity against human PC3 cells after 72 hrs by WST-1 assay; assay type: functional; settings: PC-3, 72 h; summary of the method: as §2
[6] = Binding affinity to 5'-FAM/3'-TAMRA labeled k-RAS21R 21-mer G-quadruplex DNA (unknown origin) assessed as change in melting temperature at 4 uM after 12 hrs by TR-FRET assay; summary of the method: as §1
[7] = Antiproliferative activity against human OVCAR3 cells after 72 hrs by WST-1 assay; assay type: functional; settings: OVCAR-3, 72 h; summary of the method: as §2
[8] = Binding affinity to 5'-FAM/3'-TAMRA labeled c-MYC 22-mer G-quadruplex DNA (unknown origin) assessed as change in melting temperature at 4 uM after 12 hrs by TR-FRET assay; summary of the method: as §1
[9] = Binding affinity to 5'-FAM/3'-TAMRA labeled c-kit2 26-mer G-quadruplex DNA (unknown origin) assessed as change in melting temperature at 4 uM after 12 hrs by TR-FRET assay; summary of the method: as §1
[10] = Antiproliferative activity against human PC3 cells assessed as cell viability at 20 uM after 72 hrs by WST-1 assay relative to control; assay type: functional; settings: PC-3, 72 h, read-out: Activity; summary of the method: as §2
[11] = Binding affinity to 5'-FAM/3'-TAMRA labeled c-MYC 22-mer G-quadruplex DNA (unknown origin) at 4 uM in presence of 26-mer duplex DNA by TR-FRET assay
[12] = Antiproliferative activity against human OVCAR3 cells assessed as cell viability at 20 uM after 72 hrs by WST-1 assay relative to control; assay type: functional; settings: OVCAR-3, 72 h, read-out: Activity; summary of the method: as §2
[13] = tested on: MDA-MB-231; test: Antiproliferative activity against human MDA-MB-231 cells assessed as cell viability at 20 uM after 72 hrs by WST-1 assay relative to control; assay type: functional; settings: MDA-MB-231, 72 h, read-out: Activity; summary of the method: as §2
[14] = Antiproliferative activity against human MCR5A cells after 72 hrs by WST-1 assay; assay type: cell-based
Summary of the method: (§3)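 Cells seeded the afternoon before treatment at densities giving log-phase growth; about 18 h later compounds, semi-serially diluted in DMSO then growth medium, were added. After 72 h WST-1 was added, with a further 4 h at 37 °C before plate reading. GI50 values were calculated from the curves. NBM was grown in RPMI; MCR5A was handled per ATCC.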

[15] = Antiproliferative activity against human bone marrow cells after 72 hrs by WST-1 assay; assay type: cell-based, Bone marrow cell; summary of the method: as §3
[16] = Stabilization of c-MYC template Pu27 mutant DNA (unknown origin) assessed as inhibition of Taq polymerase-mediated polymerization/extension of Pu27 mutant and Pu27rev oligomers at 10 uM preincubated for 6 hrs followed by Taq polymerase addition by PCR stop assay
Summary of the method: (§4)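 Each 25 µL PCR mix held 1x buffer, 5 µM template (Pu27, Pu27-13,14 or Pu-mutant) and 5 µM Pu27rev, plus ligand at various concentrations, and was held at 4 °C for 6 h. Then 200 µM dNTPs and 5 U Taq were added. Cycling: 94 °C 3 min, then 20 cycles of 94 °C 30 s, 58 °C 30 s and 72 °C 30 s. Reactions without compound served as control.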

[17] = target: Telomerase reverse transcriptase (Homo sapiens) (UniProt O14746); test: Inhibition of telomerase activity in human MDA-MB-231 cells using amplifour TS primer preincubated for 48 to 72 hrs followed by primer addition measured after 30 mins by fluorescence plate reader analysis relative to control; assay type: cell-based
Summary of the method: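 MDA-MB-231 cells, 2 × 10⁵ per T-25 flask, were treated the next morning with vehicle or compound at 0.5×, 1×, 2× or 4× GI50. After 48 or 72 h they were lysed in CHAPS buffer with RNase inhibitor on ice for 30 min. Lysate (1000 cell-equivalents) went into a fluorescent TRAP reaction at 30 °C for 30 min. TPG units were taken against an internal standard, and inhibition was expressed relative to untreated cells.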

[18] = target: Telomerase reverse transcriptase (Homo sapiens) (UniProt O14746); settings: MDA-MB-231, 25 uM
[19] = Stabilization of c-MYC Pu27 G-quadruplex DNA (unknown origin) assessed as inhibition of Taq polymerase-mediated polymerization/extension of Pu27 and Pu27rev oligomers at 25 uM preincubated for 6 hrs followed by Taq polymerase addition by PCR stop assay; summary of the method: as §4
[20] = tested on: MDA-MB-231; test: Binding affinity to c-MYC G-quadruplex DNA in human MDA-MB-231 cells assessed as inhibition of c-MYC protein expression at 22.3 uM incubated for 24 hrs by Western blot analysis relative to control; assay type: cell-based
Summary of the method: (§5)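 MDA-MB-231 cells were grown in DMEM with 10% heat-inactivated FBS at 37 °C and 5% CO2, then treated with DMSO vehicle or compound for 2, 6 or 24 h. Cells were washed in PBS and lysed in RIPA buffer with protease inhibitors. Blots were probed with anti-c-MYC (1:1000) and HRP anti-rabbit IgG (1:10,000), with β-actin as loading control. Band density is given as percent of vehicle at each time point.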

[21] = tested on: MDA-MB-231; test: Binding affinity to c-MYC G-quadruplex DNA in human MDA-MB-231 cells assessed as inhibition of c-MYC protein expression at 111.5 uM incubated for 24 hrs by Western blot analysis relative to control; assay type: cell-based; summary of the method: as §5
[22] = tested on: MDA-MB-231; test: Binding affinity to c-MYC G-quadruplex DNA in human MDA-MB-231 cells assessed as inhibition of c-MYC protein expression at 22.3 uM incubated for 6 hrs by Western blot analysis relative to control; assay type: cell-based; summary of the method: as §5
[23] = target: Telomerase reverse transcriptase (Homo sapiens) (UniProt O14746); settings: MDA-MB-231, 25 uM; remark: listed apart in the source
[24] = Stabilization of c-MYC template Pu27-13,14 mutant DNA (unknown origin) assessed as inhibition of Taq polymerase-mediated polymerization/extension of Pu27-13,14 mutant and Pu27rev oligomers at 10 uM preincubated for 6 hrs followed by Taq polymerase addition by PCR stop assay; summary of the method: as §4
[25] = Antiproliferative activity against human bone marrow cells assessed as cell viability at 20 uM after 72 hrs by WST-1 assay relative to control; assay type: cell-based; settings: read-out: Activity; summary of the method: as §2
[26] = Stabilization of c-MYC template Pu27 mutant DNA (unknown origin) assessed as inhibition of Taq polymerase-mediated polymerization/extension of Pu27 mutant and Pu27rev oligomers at 1 to 100 uM preincubated for 6 hrs followed by Taq polymerase addition by PCR stop assay
[27] = Stabilization of c-MYC template Pu27-13,14 mutant DNA (unknown origin) assessed as inhibition of Taq polymerase-mediated polymerization/extension of Pu27-13,14 mutant and Pu27rev oligomers at 100 uM preincubated for 6 hrs followed by Taq polymerase addition by PCR stop assay
[28] = Binding affinity to c-MYC2345 G-quadruplex DNA (unknown origin) at 150 uM incubated for 2 hrs by 1H NMR method
[29] = tested on: MDA-MB-231; test: Binding affinity to c-MYC G-quadruplex DNA in human MDA-MB-231 cells assessed as inhibition of c-MYC protein expression at 19.5 uM incubated for 24 hrs by Western blot analysis relative to control; assay type: cell-based
Summary of the method: (§6)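 MDA-MB-231 cells, grown in DMEM with 10% heat-inactivated FBS at 37 °C and 5% CO2, exposed for 6 or 24 h; DMSO vehicle as comparator. Cells harvested, PBS-washed, lysed in RIPA with protease inhibitors. Blots probed with c-MYC antibody (1:1000) and HRP anti-rabbit IgG (1:10,000), β-actin as loading control. Densitometry given as percent of vehicle at each time point.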

[30] = Binding affinity to c-kit1 22-mer G-quadruplex DNA (unknown origin) at 150 uM incubated for 2 hrs by 1H NMR method
[31] = target: Telomerase reverse transcriptase (Homo sapiens) (UniProt O14746); test: Inhibition of telomerase activity in human MDA-MB-231 cells using amplifour TS primer at 12.4 uM preincubated for 48 hrs followed by primer addition measured after 30 mins by fluorescence plate reader analysis relative to control; assay type: cell-based
Summary of the method: (§7)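 MDA-MB-231 seeded at 2 × 10^5 cells per T-25 flask the evening before, then treated with vehicle or compound for 48 or 72 h. Harvested cells lysed in CHAPS buffer with RNase inhibitor, 30 min on ice; supernatant kept after 12,000 × g spin. TRAPeze XL fluorescence assay used 1000 cell-equivalents, 30 min at 30 °C; TPG units from product/internal-standard ratio; inhibition relative to untreated cells.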

[32] = Binding affinity to 8-bp AT rich duplex DNA (unknown origin) at 150 uM incubated for 2 hrs by 1H NMR method
[33] = Antiproliferative activity against human MCR5A cells assessed as cell viability at 20 uM after 72 hrs by WST-1 assay relative to control; assay type: cell-based; settings: read-out: Activity; summary of the method: as §2
[34] = target: Telomerase reverse transcriptase (Homo sapiens) (UniProt O14746); test: Inhibition of telomerase activity in human MDA-MB-231 cells using amplifour TS primer at 12.4 uM preincubated for 72 hrs followed by primer addition measured after 30 mins by fluorescence plate reader analysis relative to control; assay type: cell-based; summary of the method: as §7
[35] = Stabilization of c-MYC pu27 G-quadruplex DNA (unknown origin) assessed as inhibition of Taq polymerase-mediated polymerization/extension of Pu27 and Pu27rev oligomers at 100 uM preincubated for 6 hrs followed by Taq polymerase addition by PCR stop assay
[36] = tested on: MDA-MB-231; test: Binding affinity to c-MYC G-quadruplex DNA in human MDA-MB-231 cells assessed as inhibition of c-MYC protein expression at 19.5 uM incubated for 6 hrs by Western blot analysis relative to control; assay type: cell-based; summary of the method: as §6

Sequence of Telomerase reverse transcriptase (Homo sapiens) (O14746 whole entry): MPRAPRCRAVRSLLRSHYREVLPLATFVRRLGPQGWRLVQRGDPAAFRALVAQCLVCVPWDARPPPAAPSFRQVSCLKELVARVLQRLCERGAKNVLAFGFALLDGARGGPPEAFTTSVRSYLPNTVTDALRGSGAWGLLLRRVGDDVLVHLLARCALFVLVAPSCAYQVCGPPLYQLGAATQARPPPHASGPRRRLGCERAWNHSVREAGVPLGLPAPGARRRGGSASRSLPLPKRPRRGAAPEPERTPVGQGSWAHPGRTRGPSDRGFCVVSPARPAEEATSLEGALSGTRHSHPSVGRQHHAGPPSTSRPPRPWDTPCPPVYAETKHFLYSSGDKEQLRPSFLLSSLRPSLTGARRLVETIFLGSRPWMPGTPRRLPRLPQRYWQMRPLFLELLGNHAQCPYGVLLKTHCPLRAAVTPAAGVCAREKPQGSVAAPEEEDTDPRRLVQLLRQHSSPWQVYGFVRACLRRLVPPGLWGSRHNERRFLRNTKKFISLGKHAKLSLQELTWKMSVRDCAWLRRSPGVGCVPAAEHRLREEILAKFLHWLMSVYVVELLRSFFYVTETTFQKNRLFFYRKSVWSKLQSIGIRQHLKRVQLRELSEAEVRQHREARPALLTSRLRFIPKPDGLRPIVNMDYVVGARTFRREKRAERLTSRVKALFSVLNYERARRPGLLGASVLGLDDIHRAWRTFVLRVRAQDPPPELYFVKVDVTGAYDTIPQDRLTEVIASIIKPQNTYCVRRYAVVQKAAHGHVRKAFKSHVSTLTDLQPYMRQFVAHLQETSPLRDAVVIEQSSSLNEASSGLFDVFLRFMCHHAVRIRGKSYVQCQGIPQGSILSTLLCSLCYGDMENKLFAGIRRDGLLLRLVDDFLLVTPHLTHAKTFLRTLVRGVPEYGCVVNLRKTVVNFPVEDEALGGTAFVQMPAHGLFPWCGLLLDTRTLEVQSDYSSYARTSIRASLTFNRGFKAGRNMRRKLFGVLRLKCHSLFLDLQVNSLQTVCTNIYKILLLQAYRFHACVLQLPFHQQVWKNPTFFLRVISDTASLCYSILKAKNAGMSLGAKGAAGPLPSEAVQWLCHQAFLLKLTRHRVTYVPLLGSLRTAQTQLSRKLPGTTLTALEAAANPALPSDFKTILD

| Compound | Activity [1] | ΔTm [2] | ΔTm [3] | GI50 [4] | GI50 [5] | ΔTm [6] | GI50 [7] | ΔTm [8] | ΔTm [9] | Activity [11] | also measured |
| --- | --- | --- | --- | --- | --- | --- | --- | --- | --- | --- | --- |
| C#Cc1cccc(N/N=N/c2ccc(C(=N)N)cc2)c1 | Active | < 5 °C | < 5 °C | 20.5 µM | 18 µM | 7.1 °C | 16.8 µM | 8.2 °C | 5.48 °C |  |  |
| N=C(N)c1ccc(/N=N/Nc2ccncc2)cc1 |  | < 5 °C | < 5 °C |  |  | 4.3 °C |  | 6.1 °C | 6.58 °C | inactive | viability at 20 µM [10]: ≥ 75%; viability at 20 µM [12]: ≥ 75%; viability at 20 µM [13]: ≥ 75% |
| C[n+]1ccc(-c2c3nc(c(-c4cc[n+](C)cc4)c4ccc([nH]4)c(-c4cc[n+](C)cc4)c4nc(c(-c5cc[n+](C)cc5)c5ccc2[nH]5)C=C4)C=C3)cc1 |  |  |  | 14.3 µM | 14 µM |  | 14.6 µM |  |  |  | GI50 at 72 h [14]: 15.2 µM; GI50 at 72 h [15]: 16.8 µM |
| C[n+]1ccc(-c2c3nc(c(-c4cc[n+](C)cc4)c4ccc([nH]4)c(-c4cc[n+](C)cc4)c4ccc([nH]4)c(-c4cc[n+](C)cc4)c4nc2C=C4)C=C3)cc1 |  | < 5 °C | < 5 °C |  |  | 46.7 °C |  | 24.1 °C |  |  | inhibition [16]: Active; inhibition [17]: Dose-dependent effect; inhibition [18]: 60%; inhibition [19]: Active; inhibition [20]: 92%; inhibition [21]: 100%; inhibition [22]: 40%; inhibition [23]: 80%; inhibition [24]: Active |
| N=C(N)c1ccc(/N=N/Nc2ccccc2C#Cc2ccc(F)cc2)cc1 |  | < 5 °C | < 5 °C | 6.2 µM | 7.4 µM | 2.7 °C | 9.5 µM | 8.8 °C | 5.12 °C | inactive | viability at 72 h, 20 µM [25]: ≥ 75%; inhibition [26]: inactive; inhibition [27]: inactive; Activity [28]: Active; inhibition [29]: 100%; Activity [30]: Active; inhibition [31]: 20%; Activity [32]: inactive; viability at 72 h, 20 µM [33]: ≥ 75%; inhibition [34]: 30%; inhibition [35]: Active; inhibition [36]: inactive |
| C#Cc1ccccc1N/N=N/c1ccc(C(=N)N)cc1 | Active | < 5 °C | < 5 °C | 23.2 µM | > 50 µM | 4.2 °C | > 25 µM | 7 °C | 7.68 °C |  |  |
